These results are taken from publication PMC2819025 (Biochemistry, 2010).

Test [1] has as its target par3-PDZ3 (Mus musculus, UniProt Q99NH2). Briefly: Fluorescence polarization titration of rhodamine-labeled peptides with par3-PDZ3. The format is binding, M. musculus. As to conditions: rhodamine labeled peptide. The gist of the method: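 Mouse par3-PDZ3 (residues 581–689) was expressed in E. coli SG13009 with a cleavable N-terminal His8 tag, purified by Ni2+ affinity, TEV-cleaved and cation-exchange purified. Increasing par3-PDZ3 was titrated into 100nM N-terminally rhodamine-labelled synthetic peptide in 50mM HEPES, 100mM NaCl, 1mM DTT, 1mM EDTA, pH 7.4, 298K (ex 562nm/em 582nm). Kd came from fitting a single-site hyperbolic binding equation.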
In general terms: Polarisation of emitted light reports the rotation of a fluorescent probe.

Test [2] addresses par3-PDZ3. As to conditions: read-out: Kd for par3-PDZ3; reported value; ref [16]; cited from earlier work.
For test [3], the target named is par3-PDZ3 (residues 581 to 689 of M. musculus par3) (M. musculus, UniProt Q99NH2 581-689). Briefly: fluorescence polarisation.

No end group written: not given here. rhodamine = not defined here

par3-PDZ3 (residues 581 to 689 of M. musculus par3), sequence (Q99NH2 581-689): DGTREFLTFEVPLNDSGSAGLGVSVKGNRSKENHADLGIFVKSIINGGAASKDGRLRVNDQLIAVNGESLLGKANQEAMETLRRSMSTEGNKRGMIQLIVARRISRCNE
par3-PDZ3 (Mus musculus, UniProt Q99NH2), sequence (Q99NH2 581-689): as above

Consider QHSQITKVcoo-, for which, at par3-PDZ3 [1], the “interaction with par3-PDZ3 (detected or not)” value was “failed to detect any interaction”. As usually defined, the Kd is the concentration at which binding is half-saturated. As to DEDQHSQITKVcoo-, the Kd on par3-PDZ3 [2] was 19 µM.

B1: rhodamine-labeled VE-Cad (773-784) (peptide)
peptide: rhodamine-LYGSDPQEELII
modifications: reading uncertain
In turn, B1 yielded a dissociation constant Kd in test [3] of 6 µM.

B2: rhodamine-labeled VE-Cad (773-784) Y774A (peptide, UniProt P55284 773-784, looked up)
peptide: rhodamine-LAGSDPQEELII
modifications: reading uncertain
Take B2: the binding result in test [3] was “binds”.
